From ChEMBL document CHEMBL1152565, “Furo[3',2':3,4]naphtho[1,2-d]imidazole derivatives as potential inhibitors of inflammatory factors in sepsis” (Bioorg Med Chem, 2009)
Active and inactive are the calls of the source. The calls are words filed in the database; no cut-off is given here.

Legend:
RAW264.7 [1] = assay: Inhibition of LPS-induced nitric oxide accumulation in mouse RAW264.7 cells; assay type: functional, cell-based
In short: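 RAW 264.7 macrophages grown in DMEM with 5% FBS at 37 °C, 5% CO2, and stimulated with LPS. Nitrite accumulated in medium read with Griess reagent (sulfanilamide/N-(1-naphthyl)ethylenediamine in phosphoric acid, 5 min) at OD550 against sodium nitrite standard in culture medium. IC50 as means ± SE of at least three experiments.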

Rattus norvegicus [2] = organism: Rattus norvegicus; assay: Inhibition of PMA-induced superoxide generation in Sprague-Dawley rat neutrophils; assay type: functional; conditions: Neutrophil
In short: (§1)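 Sprague-Dawley rat peripheral blood neutrophils preincubated with compound 5 min at 37 °C, then stimulated 30 min with fMLP (0.3 μM)/CB (5 μg/mL) or PMA (3 nM) in presence of cytochrome c. Superoxide quantified as superoxide dismutase-inhibitable cytochrome c reduction. Final DMSO <0.5% (v/v). IC50 as means ± SE, at least three separate experiments.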

Neutrophil = assay: Inhibition of fMLP-induced superoxide generation in Sprague-Dawley rat neutrophils; assay type: functional, cell-based; in short: as §1
[3] = Antiinflammatory activity against Sprague-Dawley rat neutrophils assessed as inhibition of fMLP/cytochalasin B-induced lysozyme release; assay type: functional, cell-based; conditions: Neutrophil
In short: (§2)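 Rat (Sprague-Dawley) peripheral blood neutrophils incubated with test compound 5 min at 37 °C, then stimulated with fMLP (0.3 μM)/cytochalasin B (5 μg/ml) for 45 min. β-Glucuronidase and lysozyme measured in supernatant. Compound stocks in DMSO; final DMSO <0.5% (v/v). Means ± SE of at least three separate experiments.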

[4] = Antiinflammatory activity against Sprague-Dawley rat neutrophils assessed as inhibition of fMLP/cytochalasin B-induced beta-glucuronidase release; assay type: functional, cell-based; conditions: Neutrophil; in short: as §2
RAW264.7 [5] = assay: Inhibition of LPS-induced iNOS protein expression in mouse RAW264.7 cells after 2 hrs by Western blot; assay type: functional, cell-based
In short: (§3)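 RAW 264.7 cells (5×10^5 cells/well) pretreated with compound 2 h, then stimulated with LPS 0.1 μg/mL for 24 h. Lysed in RIPA buffer, protein measured by Bradford, 15 μg run on 8% SDS–PAGE and immunoblotted for iNOS with ECL detection. Bands quantified densitometrically relative to β-actin.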

RAW264.7 [6] = assay: Cytotoxicity against mouse RAW264.7 cells up to 10 uM after 24 hrs by methylene blue assay; assay type: cell-based; conditions: raw264.7, 24 h
In short: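 RAW 264.7 cells seeded at 2×10^5 cells/well, given LPS plus various compound concentrations for 24 h. Stained with 1% methylene blue for 40 min, washed, dye released with 1% sarcosyl for 4 h, absorbance read at 570 nm. LPS-treated cells without compound set as 100% survival.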

Rattus norvegicus [7] = assay: Inhibition of sepsis-induced PGE2 production in cecal ligation and puncture Sprague-Dawley rat model serum at 10 mg/kg, ip treated 1 hr before surgery measured after 24 hrs of surgery by ELISA; assay type: functional; conditions: route intraperitoneal
In short: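 Sprague-Dawley rats aged 6–8 weeks (3–4 per group) pretreated intraperitoneally with 10 mg/kg compound or hydrocortisone 1 h before cecal ligation and puncture, saline-resuscitated after. Blood taken from portal vein 24 h post-surgery, centrifuged 3000 rpm 20 min, serum stored at -70 °C. PGE2 measured by ELISA; average of three independent studies.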

Rattus norvegicus [8] = assay: Inhibition of iNOS mRNA expressing in cecal ligation and puncture Sprague-Dawley rat model at 10 mg/kg, ip treated 1 hr before surgery measured after 24 hrs of surgery by PCR amplification; assay type: functional; conditions: route intraperitoneal
In short: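 Sprague-Dawley rats aged 6–8 weeks, 3–4 per group, given compound or hydrocortisone 10 mg/kg by intraperitoneal injection 1 h before cecal ligation and puncture. Resuscitated with 1 mL normal saline after surgery; sham animals handled identically. Lung tissue collected 24 h post-surgery; iNOS mRNA band intensities normalized to GAPDH.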

RAW264.7 [9] = assay: Inhibition of LPS-induced iNOS protein expression in mouse RAW264.7 cells at 5 uM after 2 hrs by Western blot; assay type: functional, cell-based; in short: as §3

Structure (SMILES) | IC50 (RAW264.7 [1]) [µM] | IC50 (Rattus norvegicus [2]) [µM] | IC50 (Neutrophil) [µM] | IC50 [3] [µM] | IC50 [4] [µM] | inhibition (RAW264.7 [5]) | Activity (RAW264.7 [6]) | inhibition in vivo at 10 mg/kg (Rattus norvegicus [7]) [%] | inhibition in vivo at 10 mg/kg (Rattus norvegicus [8]) [%] | inhibition (RAW264.7 [9])
c1ccc2c(c1)c1nc[nH]c1c1ccoc21 | > 30 | > 30 | > 30 | > 30 | > 30 |  |  |  |  | 
CC(=N)NCc1cccc(CN)c1 [1400W] | 2.7 |  |  |  |  |  |  |  |  | 
CN1CCN(CCCN2c3ccccc3Sc3ccc(C(F)(F)F)cc32)CC1 [TRIFLUOPERAZINE] |  |  |  | 11.9 | 12.5 |  |  |  |  | 
O=[N+]([O-])c1ccc(/C=C/c2nc3c4ccccc4c4occc4c3[nH]2)o1 | 1.3 | > 30 | > 30 | > 30 | > 30 | Dose-dependent effect | Non-toxic | 150 | 30 | Active
c1ccc2c(c1)[I+]c1ccccc1-2 [DIPHENYLENEIODONIUM CHLORIDE] |  | 4.3 | 5.2 |  |  |  |  |  |  | 

Now from value to compound, other results behind:

IC50 (RAW264.7 [1]) [µM] | IC50 (Rattus norvegicus [2]) [µM] | IC50 (Neutrophil) [µM] | IC50 [3] [µM] | IC50 [4] [µM] | Structure (SMILES) | inhibition (RAW264.7 [5]) | Activity (RAW264.7 [6]) | inhibition in vivo at 10 mg/kg (Rattus norvegicus [7]) [%] | inhibition in vivo at 10 mg/kg (Rattus norvegicus [8]) [%] | inhibition (RAW264.7 [9])
> 10 | > 30 | > 30 | 7.4 | 5 | O=Cc1ccc(-c2nc3c4ccccc4c4occc4c3[nH]2)cc1 |  |  |  |  | 
11.9 | > 30 | > 30 | 19.5 | 11.3 | c1coc(-c2nc3c4ccccc4c4occc4c3[nH]2)c1 | Dose-dependent effect | Non-toxic |  |  | 
> 10 | > 30 | > 30 | > 10 | > 10 | O=[N+]([O-])c1ccc(-c2nc3c4ccccc4c4occc4c3[nH]2)cc1 |  |  |  |  | 
1.5 | > 30 | > 30 | > 30 | > 30 | O=[N+]([O-])c1ccc(-c2nc3c4ccccc4c4occc4c3[nH]2)o1 | Dose-dependent effect | Non-toxic |  |  | 
> 10 | > 30 | > 30 | 16.3 | 11.4 | c1ccc(-c2nc3c4ccccc4c4occc4c3[nH]2)cc1 |  |  |  |  | 
